# Assay outcomes (PubChem BioAssay)
# T cell HTS: T cell immune modulators affecting CD8 T cell-vesicle binding | 0.068% of 330,000 active | response (vesicle binding), % at 7 µM | 2C CD8+ T cell-vesicle binding, flow cytometry; stronger effect = lower value;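 active means response, share of CD8 T cells binding vesicles, and their 90th percentile fluorescence all below set limits, cut at about 80% in these data, passing the limit was not always enough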;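 further: values below 100% mean blocked vesicle binding to the CD8+ T cells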
#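 Read-out – percent CD8+ FL2 mean versus row control · System – murine 2C transgenic CD8+ T lymphocytes · Times – 1.5 h cell–vesicle binding at 37 °C, then 20 min icy labelling · Control set – naked vesicles low, QL9 vesicles with vehicle high · Detection – cytometric PE anti-B7-1 and Alexa647 anti-CD8 signals after 1% paraformaldehyde fixation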
# HKDC1 inhibitor: blocks human hexokinase HKDC1 activity. recombinant HKDC1, G6PDH/diaphorase resazurin coupled fluorescence. AID 493160. Q2TB90. 0.16% of 340,000 active. inhibition, % at 20 µM;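 active means inhibition above about 35% when tested at 20 µM, limit read from the data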
# Target sequence (Q2TB90 whole entry, looked up): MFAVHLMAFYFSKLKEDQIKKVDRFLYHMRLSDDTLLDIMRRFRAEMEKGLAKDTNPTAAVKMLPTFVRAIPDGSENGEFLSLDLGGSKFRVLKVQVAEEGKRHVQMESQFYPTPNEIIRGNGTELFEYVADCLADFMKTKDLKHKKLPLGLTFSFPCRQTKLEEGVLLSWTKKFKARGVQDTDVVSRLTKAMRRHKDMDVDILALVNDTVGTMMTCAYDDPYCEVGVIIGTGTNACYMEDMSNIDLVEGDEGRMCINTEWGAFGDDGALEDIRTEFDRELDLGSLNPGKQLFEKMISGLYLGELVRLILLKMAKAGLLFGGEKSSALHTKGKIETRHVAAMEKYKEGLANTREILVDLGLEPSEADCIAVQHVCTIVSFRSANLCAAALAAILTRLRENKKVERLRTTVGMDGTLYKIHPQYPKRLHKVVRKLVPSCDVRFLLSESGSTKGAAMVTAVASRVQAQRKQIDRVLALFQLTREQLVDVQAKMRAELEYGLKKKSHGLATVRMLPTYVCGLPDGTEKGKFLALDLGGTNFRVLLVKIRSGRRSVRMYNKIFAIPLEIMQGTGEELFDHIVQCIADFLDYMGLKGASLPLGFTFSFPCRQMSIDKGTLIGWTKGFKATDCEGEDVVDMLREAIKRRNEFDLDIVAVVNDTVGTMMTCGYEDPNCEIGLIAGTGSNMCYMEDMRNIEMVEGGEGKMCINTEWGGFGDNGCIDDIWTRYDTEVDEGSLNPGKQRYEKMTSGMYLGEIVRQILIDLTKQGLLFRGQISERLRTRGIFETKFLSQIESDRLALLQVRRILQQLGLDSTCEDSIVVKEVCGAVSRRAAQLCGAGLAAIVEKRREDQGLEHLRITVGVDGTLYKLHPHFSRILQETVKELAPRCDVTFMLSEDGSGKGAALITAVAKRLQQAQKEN
#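 Test system: Recombinant HKDC1 (HK5) hexokinase enzyme, produced in-house | Input: HKDC1 at 5 µg/mL | Buffer or medium: Tris pH 8.0 buffer with MgCl2, Tween-20, BSA, BME | Schedule: 90 min reaction incubation at room temperature, dark | Technique: Resazurin-to-resorufin fluorescence via G6PDH and diaphorase coupling, 525/613 nm | Controls: DMSO wells with and without enzyme mix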
# PfG6PD inh: PfG6PD (Plasmodium falciparum) enzyme inhibition | PfGluPho enzyme, NADPH resazurin-diaphorase fluorescence | inhibition, % at 20 µM | 0.78% of 350,000 active;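 active means inhibition reaching at least a set limit at 20 µM in the primary screen, cut at about 59% in these data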
# ATG4B inhibitor: inhibitors of human ATG4B cysteine protease. inhibition, % at 8.33 µM. 0.51% of 340,000 active. ATG4B cleavage of LC3-PLA2, NBD-HPC fluorescence, 1 h; in the data active means inhibition above about 40%
# PKA-R1A activ: activates the PKA-R1A holoenzyme complex | P00514+P68181 | PKA-R1A dissociation, Cy5-IP20 fluorescence polarization; scaled: DMSO 0%, 113 µM cGMP 100% | activation, % at 11.4 µM | 0.083% of 340,000 active | AID 504707;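 active means percent activation above the mean of all tested compounds plus 3 SD, cut at about 19% in these data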;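 further: higher means more PKAc released from R1A so a rise in polarization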
# PKA-R2B act: activators of human PKA-R2B complex | AID 504700 | 0.079% of 340,000 active | activation, % at 11.4 µM | PKA-R2B holoenzyme dissociation, Cy5-IP20 fluorescence polarization; R2B truncated from residue 108, S112A mutant; 0% DMSO only, 100% 113 µM cGMP;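 active means activation above a cutoff set at the mean over all compounds plus 3 SD, cut at about 18% in these data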;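 further: higher means more holoenzyme dissociation and a rise in polarization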
# Numbers stand for hits; i = inactive; nt = no result shown. Compounds with a hit are over-represented: about 1.6% of the library has one in this group of screens.
SMILES,T cell HTS,HKDC1 inhibitor,PfG6PD inh,ATG4B inhibitor,PKA-R1A activ,PKA-R2B act
COc1cc(N2C(=O)C=CC2=O)c(OC)cc1Cl,i,i,72.1,i,i,i
CC(=O)c1ccc(NC(=O)c2ccc3nc(-c4ccco4)c(-c4ccco4)nc3c2)cc1,i,41.4,78.4,i,i,i
CCOC(=O)C1CCCN(C(=O)c2cc(S(=O)(=O)N3CCCCC3)c[nH]2)C1 (stereo not drawn),i,i,i,i,i,i
S=C(NCCSCc1ccc(Cl)cc1Cl)Nc1ccccc1,i,i,i,i,i,i
O=C(CCN1C(=O)/C(=C\c2ccccc2)SC1=S)NCCCN1CCOCC1,i,i,i,i,i,i
COc1cc(C)ccc1Oc1nc(-c2ccccc2O)nc2ccccc12,i,i,i,i,i,i
Cc1ccc(NC(=O)c2ccc(NS(=O)(=O)c3ccc4[nH]c(=O)[nH]c4c3)cc2)nc1,i,i,i,i,i,i
O=C(O)CCCN1C(=O)/C(=C/C=C/c2ccco2)SC1=S,i,i,i,52.2,i,i
CCN(CC)C(=O)c1[nH]cnc1C(=O)NCc1ccccc1,i,i,i,i,i,i
CC1CC(C)CN(C(=O)c2ccc3c(=O)n(Cc4ccc5c(c4)OCO5)c(=S)[nH]c3c2)C1 (stereo not drawn),i,i,i,100.9,i,i
CC1=[N+](C)c2c(ccc3cccnc23)C1(C)C,nt,i,i,i,24.3,30.7
Cc1ccc(O)c(C(=O)c2cnn(C(=O)Cc3csc(C)n3)c2)c1,i,i,i,42.6,i,i
Clc1cccc(CN2CCSCC2)c1,i,i,i,i,i,i
O=[N+]([O-])c1cc2c(cc1C=Nc1ccccc1)OCO2,i,i,86.7,i,i,i
Cc1csc(=O)n1CC(=O)Nc1ccc(Cl)cc1F,i,i,i,i,i,i
COc1ccc(C(=O)NC(=S)Nc2ccc(N3CCCC3)cc2)cc1,i,i,i,i,i,i
CCN(C(=O)C1CCCN1S(=O)(=O)c1ccc2c(c1)n(C)c(=O)c(=O)n2C)c1ccccc1 (stereo not drawn),32.3,i,i,i,i,i
COc1ccc(C(=O)NNC(=O)CSc2nnnn2C)cc1,61.7,i,i,i,i,i
NC(=O)c1cc[n+](CC2=C(C(=O)O)N3C(=O)[C@@H](NC(=O)C(c4ccccc4)S(=O)(=O)[O-])[C@H]3SC2)cc1 (stereo partly drawn),i,i,71.4,i,i,i
S=C(Nc1cccc(Cl)c1)Nc1cccc2cnccc12,i,i,95.4,i,i,i
Cc1cc(Cl)c2oc(C(=O)N3CCCCC3CCN3CCCC3=O)c(C)c2c1 (stereo not drawn),i,i,i,i,i,i
COc1ccc(N=c2ssnc2Cl)cc1,i,i,82.9,i,i,i
Cn1ncc(Br)c1C(=O)N1CCCCCC1,33.2,i,i,i,i,i
Cc1nc(Nc2nc3ccccc3o2)nc2c1CCC2,i,i,i,i,i,i
CCOC(=O)N1CCN(C2CCCN(C(=O)c3cccc(N(C)C)c3)C2)CC1 (stereo not drawn),i,i,i,i,i,i
SMILES,T cell HTS,HKDC1 inhibitor,PfG6PD inh,ATG4B inhibitor,PKA-R1A activ,PKA-R2B act
O=C(O)CC(C(=O)O)N1C(=O)/C(=C/C=C/c2ccco2)SC1=S (stereo not drawn),i,i,i,i,i,i
O=C(O)CCCN1C(=O)/C(=C\C(Cl)=C\c2ccccc2)SC1=S,i,43.6,i,i,i,i
Cc1cc(-c2ccc([N+](=O)[O-])cc2)cc(C)n1,nt,i,i,i,i,i
CCN1C/C(=C\c2cccc([N+](=O)[O-])c2)C(=O)/C(=C/c2cccc([N+](=O)[O-])c2)C1,nt,42.5,i,i,i,i
Cc1ccccc1NC1=C/C(=N\S(=O)(=O)c2cccs2)c2ccccc2C1=O,i,62.6,99.3,95.2,i,i
CCOC(=O)c1sc(N)c(C(=O)OCC)c1C,i,i,i,i,nt,nt
CCOC(=O)c1sc(NC(=O)CSc2ncn[nH]2)c(C#N)c1C,14.9,i,i,i,i,i
Fc1ccc(N=c2ssnc2Cl)c(F)c1,i,i,87.2,i,i,i
O=C(CSc1nc(C(F)(F)F)cc(=O)[nH]1)Nc1cccc2ccccc12,i,i,i,i,i,i
CC(/C=C1\SC(=S)N(CCCC(=O)Nc2ccc(C(=O)O)c(O)c2)C1=O)=C\c1ccccc1,i,i,i,41.1,nt,nt
CCN(CC)S(=O)(=O)c1ccc(Cl)c(NC(=O)COC(=O)C2CCCCC2)c1,0.0,i,i,i,i,i
C/C(N)=C(/C#N)C(=O)CSc1nc2ccccc2c(=O)n1-c1ccc(C)cc1,i,nt,nt,nt,nt,nt
CCOC(=O)c1sc(NC(=O)CSc2n[nH]c(-c3ccccc3)n2)c(C#N)c1C,i,i,62.0,i,i,i
CCN(C(=O)c1cc2c(=O)[nH]c3ccc(C)cc3c2s1)c1cccc(C)c1,0.0,i,i,i,i,i
Clc1nssc1=Nc1ccccc1,nt,i,77.2,i,i,i
Cc1cc([N+](=O)[O-])ccc1NC(=O)C(C)NC1CCCCC1 (stereo not drawn),i,i,i,i,i,i
CC(C)(C)N/C=C(\C#N)S(=O)(=O)c1ccc(Br)cc1,i,i,i,i,nt,nt
CCN1CCc2c(OCC(=O)Nc3cccc(C)c3C)cccc2C1=O,66.6,nt,nt,nt,nt,nt
Nc1cc(C(=O)OCC(=O)c2ccc(CC(=O)N3CCOCC3)s2)ccc1Cl,0.0,i,i,i,i,i
Cc1ncc([N+](=O)[O-])n1S(=O)(=O)c1ccc2c(c1)OCCO2,nt,i,i,i,i,i
O=C(c1ccc(Cl)cc1)c1ccc(CN2C(=O)c3ccccc3C2=O)o1,i,i,i,i,i,i
O=[N+]([O-])c1cc(Cl)ccc1N1CCCC1,i,i,i,i,i,i
CC(=O)Nc1ccc(C(=O)N/C(=C\c2ccccc2)C(=O)Nc2cccc(C(=O)O)c2)cc1,i,i,i,i,i,i
O=C1c2sc3nc4n(c(=O)c3c2CCC1Br)CCCCC4 (stereo not drawn),i,i,79.9,i,i,i
CN(C)c1ccc(N=Cc2cccn2C)cc1,i,i,77.4,i,i,i
CNC(=O)c1cc(C(=O)c2ccc(F)cc2C(F)(F)F)c[nH]1,0.0,i,i,i,i,i
O=C(NN1C(=O)/C(=C/C=C/c2ccco2)SC1=S)c1ccccc1O,i,i,i,69.6,i,i
CC(=O)N(C)C[C@@H]1Oc2ncc(Br)cc2C(=O)N([C@H](C)CO)C[C@@H]1C,nt,nt,i,nt,i,i
CSCC[C@H](NC(=O)[C@@H]1CSC2c3ccccc3C(=O)N21)C(=O)N1CCC[C@H]1CO (stereo partly drawn),i,i,i,i,i,i
C=CCN1C(c2ccccc2)=CS/C1=C(\C#N)c1nnc2n1CCCCC2,i,i,i,i,i,i
